Source: ChEMBL document CHEMBL3774374, “The Effect of Small Molecules on Sterol Homeostasis: Measuring 7-Dehydrocholesterol in Dhcr7-Deficient Neuro2a Cells and Human Fibroblasts” (J Med Chem, 2016)
The source made the active and inactive calls. The rule behind the calls is not given here.

Tests used:
[1] = molecular target: T1, Delta(24)-sterol reductase (Mus musculus) (UniProt Q8VCH6); assay: Inhibition of DR24 in Dhcr7-deficient mouse Neuro2a cells assessed as decrease in 7-DHC levels at 1 uM by LC-MS/GC-MS analysis; format: cell-based
T1 sequence (whole entry): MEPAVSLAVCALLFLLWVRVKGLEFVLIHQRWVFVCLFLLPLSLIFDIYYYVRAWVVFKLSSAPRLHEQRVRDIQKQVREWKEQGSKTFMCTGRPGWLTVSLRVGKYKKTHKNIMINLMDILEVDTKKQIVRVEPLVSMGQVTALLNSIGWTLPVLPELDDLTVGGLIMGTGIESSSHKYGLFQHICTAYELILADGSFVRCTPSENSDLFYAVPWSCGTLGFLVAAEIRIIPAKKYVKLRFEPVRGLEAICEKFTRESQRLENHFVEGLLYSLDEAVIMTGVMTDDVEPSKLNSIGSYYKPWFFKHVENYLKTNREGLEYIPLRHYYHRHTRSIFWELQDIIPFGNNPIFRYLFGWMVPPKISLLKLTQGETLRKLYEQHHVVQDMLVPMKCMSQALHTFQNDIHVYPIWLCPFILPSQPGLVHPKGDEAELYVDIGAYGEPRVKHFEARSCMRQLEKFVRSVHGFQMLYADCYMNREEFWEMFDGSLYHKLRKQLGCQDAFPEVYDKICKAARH
Procedure, shortened: (§1)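 Dhcr7-deficient Neuro2a cells (13000/well, 0.5% FBS medium) on predeposited compound, 24 h at 37 °C. Hoechst-stained and imaged to count cells. Lysed in methanol containing isotope-labelled sterol standards, derivatized with PTAD 20 min at RT, then isocratic C18 UPLC-MS/SRM. Remaining extract silylated with BSTFA for GC-MS, quantified against d7-cholesterol. Follow-up runs in triplicate.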

[2] = molecular target: T2, 3-hydroxy-3-methylglutaryl-coenzyme A reductase (Mus musculus) (UniProt Q01237); assay: Inhibition of HMGCoA reductase in Dhcr7-deficient mouse Neuro2a cells assessed as decrease in 7-DHC levels at 1 uM by LC-MS/GC-MS analysis; format: cell-based; procedure, shortened: as §1
T2 sequence (whole entry): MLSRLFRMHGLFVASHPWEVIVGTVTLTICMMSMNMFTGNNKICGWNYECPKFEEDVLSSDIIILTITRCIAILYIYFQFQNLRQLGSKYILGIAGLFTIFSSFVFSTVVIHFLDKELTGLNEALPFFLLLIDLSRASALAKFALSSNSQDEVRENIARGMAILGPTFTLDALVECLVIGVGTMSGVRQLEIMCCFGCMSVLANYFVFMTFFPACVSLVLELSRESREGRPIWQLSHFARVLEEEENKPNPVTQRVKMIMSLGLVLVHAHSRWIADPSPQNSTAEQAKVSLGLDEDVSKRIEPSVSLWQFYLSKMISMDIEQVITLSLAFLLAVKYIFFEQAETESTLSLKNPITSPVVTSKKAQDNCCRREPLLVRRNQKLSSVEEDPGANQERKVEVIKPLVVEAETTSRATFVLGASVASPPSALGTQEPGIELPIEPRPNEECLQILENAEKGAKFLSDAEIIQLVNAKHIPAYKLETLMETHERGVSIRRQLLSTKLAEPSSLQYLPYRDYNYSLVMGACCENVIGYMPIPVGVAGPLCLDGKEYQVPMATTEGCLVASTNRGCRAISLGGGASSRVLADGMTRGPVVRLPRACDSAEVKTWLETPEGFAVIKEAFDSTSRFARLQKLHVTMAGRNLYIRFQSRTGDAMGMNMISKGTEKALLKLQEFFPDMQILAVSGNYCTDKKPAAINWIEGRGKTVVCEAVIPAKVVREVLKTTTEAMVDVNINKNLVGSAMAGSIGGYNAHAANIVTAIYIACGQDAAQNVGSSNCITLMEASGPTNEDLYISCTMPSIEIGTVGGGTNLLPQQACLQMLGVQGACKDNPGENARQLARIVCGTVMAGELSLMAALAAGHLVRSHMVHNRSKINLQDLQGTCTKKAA

[3] = molecular target: T3, 3-beta-hydroxysteroid-Delta(8),Delta(7)-isomerase (Mus musculus) (UniProt P70245); assay: Inhibition of delta 8-7 isomerase in Dhcr7-deficient mouse Neuro2a cells assessed as decrease in 7-DHC levels at 1 uM by LC-MS/GC-MS analysis; format: cell-based; procedure, shortened: as §1
T3 sequence (whole entry): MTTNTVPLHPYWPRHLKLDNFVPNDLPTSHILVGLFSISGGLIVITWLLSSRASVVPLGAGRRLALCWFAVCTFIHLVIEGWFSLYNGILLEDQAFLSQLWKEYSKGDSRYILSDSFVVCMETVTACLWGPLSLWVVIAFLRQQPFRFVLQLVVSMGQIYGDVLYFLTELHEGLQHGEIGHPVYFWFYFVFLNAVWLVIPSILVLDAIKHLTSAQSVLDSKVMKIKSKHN

N2a [4] = assay: Decrease in desmosterol levels in mouse Neuro2a cells by LC-MS analysis; format: functional, cell-based
Procedure, shortened: (§2)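 Control Neuro2a cells (10000/well, 0.5% FBS) on compound, 24 h. Hoechst cell count, then methanol lysis with labelled standards (d7-7-DHC, 13C3-desmosterol, 13C3-lanosterol), PTAD derivatization 20 min at RT, UPLC-MS SRM. GC-MS of silylated extract for further sterols.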

N2a [5] = assay: Decrease in lanosterol levels in mouse Neuro2a cells by LC-MS analysis; format: functional, cell-based; procedure, shortened: as §2
[6] = molecular target: T3, 3-beta-hydroxysteroid-Delta(8),Delta(7)-isomerase (Mus musculus); assay: Inhibition of delta 8-7 isomerase in mouse Neuro2a cells assessed as decrease in 7-DHC levels at 1 uM by LC-MS/GC-MS analysis; format: cell-based; procedure, shortened: as §2
[7] = molecular target: T1, Delta(24)-sterol reductase (Mus musculus); assay: Inhibition of DR24 in mouse Neuro2a cells assessed as decrease in 7-DHC levels at 1 uM by LC-MS/GC-MS analysis; format: cell-based; procedure, shortened: as §2
[8] = molecular target: T4, Lanosterol 14-alpha demethylase (Mus musculus, UniProt Q8K0C4); assay: Inhibition of CYP51 in Dhcr7-deficient mouse Neuro2a cells assessed as decrease in 7-DHC levels at 1 uM by LC-MS/GC-MS analysis; format: cell-based
T4 sequence (Q8K0C4 whole entry): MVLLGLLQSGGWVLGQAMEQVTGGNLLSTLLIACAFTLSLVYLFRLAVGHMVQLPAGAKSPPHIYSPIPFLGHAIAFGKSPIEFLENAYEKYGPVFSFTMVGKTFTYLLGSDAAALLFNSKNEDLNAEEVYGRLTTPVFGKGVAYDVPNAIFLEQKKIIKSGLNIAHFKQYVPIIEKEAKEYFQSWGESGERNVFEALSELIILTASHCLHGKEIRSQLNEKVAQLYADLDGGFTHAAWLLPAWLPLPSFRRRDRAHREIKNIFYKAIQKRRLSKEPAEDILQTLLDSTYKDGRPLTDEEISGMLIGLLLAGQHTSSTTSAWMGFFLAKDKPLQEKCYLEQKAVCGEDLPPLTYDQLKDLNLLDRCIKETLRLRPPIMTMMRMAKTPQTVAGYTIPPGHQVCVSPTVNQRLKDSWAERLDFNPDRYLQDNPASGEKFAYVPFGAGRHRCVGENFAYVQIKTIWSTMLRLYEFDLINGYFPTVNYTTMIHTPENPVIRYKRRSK
Procedure, shortened: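 Follow-up (verification) assay in 96-well plates, run as the 384-well screen, in triplicate, at varying compound concentrations. Cells counted by Hoechst imaging, washed with PBS, then lysed in MeOH with BHT/TPP and isotope standards (d7-Chol, d7-7-DHC, 13C3-Des, 13C3-Lan). Sterols derivatised with PTAD for 20 min at RT and quantified by C18 UPLC-MS (SRM). Remaining sample silylated with BSTFA and run on GC-MS, quantified against d7-Chol.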

Fibroblast = assay: Decrease in cholesterol levels in human SLOS fibroblasts at 10 nM after 5 days by LC-MS/GC-MS analysis; format: functional, cell-based
Procedure, shortened: (§3)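 SLOS patient skin fibroblasts (passage 8–20) grown in 96-well plates in delipidated serum with compound for 5 days; three different SLOS lines. Sterols quantified by PTAD-derivatized UPLC-MS plus GC-MS; 7-DHC expressed as percentage of untreated cells.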

[9] = Cytotoxicity against human SLOS fibroblasts at 5 uM after 5 days by Cell Titer assay; format: cell-based; settings: fibroblast, 120 h
[10] = molecular target: T5, Delta(24)-sterol reductase (Homo sapiens) (UniProt Q15392); assay: Inhibition of DR24 in human SLOS fibroblasts assessed as decrease in 7-DHC levels at 10 nM after 5 days by LC-MS/GC-MS analysis; procedure, shortened: as §3
T5 sequence (whole entry): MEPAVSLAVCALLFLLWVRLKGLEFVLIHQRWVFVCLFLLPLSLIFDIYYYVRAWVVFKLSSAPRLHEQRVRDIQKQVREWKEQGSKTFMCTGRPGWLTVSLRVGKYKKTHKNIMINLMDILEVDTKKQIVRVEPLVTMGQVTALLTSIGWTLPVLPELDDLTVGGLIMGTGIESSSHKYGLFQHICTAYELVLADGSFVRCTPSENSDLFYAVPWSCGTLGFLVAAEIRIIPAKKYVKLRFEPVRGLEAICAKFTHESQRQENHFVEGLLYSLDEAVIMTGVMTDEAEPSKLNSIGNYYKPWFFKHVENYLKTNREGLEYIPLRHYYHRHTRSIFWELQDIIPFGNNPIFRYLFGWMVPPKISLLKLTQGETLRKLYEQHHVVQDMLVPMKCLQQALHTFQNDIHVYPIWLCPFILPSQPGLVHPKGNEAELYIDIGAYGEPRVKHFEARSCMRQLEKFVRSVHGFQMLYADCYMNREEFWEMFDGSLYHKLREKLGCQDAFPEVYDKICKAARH

Compound: CC(=O)[C@H]1CC[C@H]2[C@@H]3CCC4=CC(=O)CC[C@]4(C)[C@H]3CC[C@]12C
- inhibition [1]: Active

Compound: CCC(C)(C)C(=O)O[C@H]1C[C@@H](C)C=C2C=C[C@H](C)[C@H](CC[C@@H]3C[C@@H](O)CC(=O)O3)[C@H]21
- 7-DHC decrease call (active/inactive) [2]: Active

Compound: CCN(CC)CCOc1ccc(C(O)(Cc2ccc(Cl)cc2)c2ccc(C)cc2)cc1 (configuration not stated)
- inhibition [1]: Active
- inhibition [3]: Active

Compound: CC[C@H](C)C(=O)O[C@H]1CCC=C2C=C[C@H](C)[C@H](CC[C@@H]3C[C@@H](O)CC(=O)O3)[C@H]21
- 7-DHC decrease call (active/inactive) [2]: Active

Compound: CC[C@H](C)C(=O)O[C@H]1C[C@@H](C)C=C2C=C[C@H](C)[C@H](CC[C@@H]3C[C@@H](O)CC(=O)O3)[C@H]21
- 7-DHC decrease call (active/inactive) [2]: Active

Compound: CC[C@H](C)C(=O)O[C@H]1C[C@H](O)C=C2C=C[C@H](C)[C@H](CC[C@@H](O)C[C@@H](O)CC(=O)O)[C@H]21
- 7-DHC decrease call (active/inactive) [2]: Active

Compound: CCc1c(C)[nH]c2c1C(=O)C(CN1CCOCC1)CC2 (configuration not stated)
- inhibition [1]: Active

Compound: CN(C)CCC=C1c2ccccc2COc2ccccc21
- inhibition [1]: Active

Compound: CN1CCN(CCCN2c3ccccc3Sc3ccc(C(F)(F)F)cc32)CC1
- inhibition [1]: Active

Compound: CN1CCN(CCCN2c3ccccc3Sc3ccc(Cl)cc32)CC1
- inhibition [1]: Active
- inhibition [3]: Active

Compound: CN1CC[C@]2(c3cccc(O)c3)Cc3nc4ccccc4cc3C[C@H]2C1
- inhibition [1]: Active

Compound: CO[C@H]1O[C@@H]2O[C@@]3(C)CC[C@H]4[C@H](C)CC[C@@H]([C@H]1C)[C@@]24OO3
- 7-DHC decrease call (active/inactive) [2]: Active

Compound: C[C@@H]1CC[C@H]2[C@@H](C)C(=O)O[C@@H]3O[C@@]4(C)CC[C@@H]1[C@]32OO4
- inhibition [2]: Active

Compound: Cc1ccc(NC(=O)c2ccc(CN3CCN(C)CC3)cc2)cc1Nc1nccc(-c2cccnc2)n1
- inhibition [1]: Active

Compound: Clc1ccccc1CNC[C@H]1CC[C@H](CNCc2ccccc2Cl)CC1
- Activity (N2a [4]): Active
- Activity (N2a [5]): Active

Compound: O=C(CCCN1CCC(O)(c2ccc(Cl)cc2)CC1)c1ccc(F)cc1
- Activity (N2a [4]): Active
- Activity (N2a [5]): Active

Compound: O=C(O)C[C@H](O)C[C@H](O)/C=C/c1c(C2CC2)nc2ccccc2c1-c1ccc(F)cc1
- Activity (decrease in 7-DHC levels) [6]: Active
- 7-DHC decrease call (active/inactive) [2]: Active
- Decrease in 7-DHC levels (active/inactive call) [7]: Active

Compound: O=c1n(CCCN2CCN(c3cccc(Cl)c3)CC2)nc2ccccn12
- Activity (N2a [4]): Active
- Activity (N2a [5]): Active

Compound: OCCN1CCN(CCCN2c3ccccc3Sc3ccc(C(F)(F)F)cc32)CC1
- inhibition [3]: Active

Compound: OCCN1CCN(CCCN2c3ccccc3Sc3ccc(Cl)cc32)CC1
- inhibition [1]: Active
- inhibition [3]: Active

Compound: OCCOCCN1CCN(C(c2ccccc2)c2ccc(Cl)cc2)CC1 (configuration not stated)
- inhibition [3]: Active

Compound: c1ccc(-c2ccc(C(c3ccccc3)n3ccnc3)cc2)cc1 (configuration not stated) [BIFONAZOLE]
- inhibition (INH) [8]: Active

Compound: Clc1ccccc1C(c1ccccc1)(c1ccccc1)n1ccnc1 [CLOTRIMAZOLE]
- inhibition (INH) [8]: Active

Compound: Clc1ccc(COC(Cn2ccnc2)c2ccc(Cl)cc2Cl)cc1 (configuration not stated) [ECONAZOLE]
- inhibition (INH) [8]: Active

Compound: C[C@]12CC[C@@H]3c4ccc(O)cc4C[C@@H](CCCCCCCCC[S+]([O-])CCCC(F)(F)C(F)(F)F)[C@H]3[C@@H]1CC[C@@H]2O (some centres not stated) [FULVESTRANT]
- inhibition [1]: Active
- Activity (Fibroblast): inactive
- Activity [9]: Toxic
- inhibition [10]: Active

Compound: Clc1ccc(COC(Cn2ccnc2)c2ccc(Cl)cc2Cl)c(Cl)c1 (configuration not stated) [MICONAZOLE]
- inhibition (INH) [8]: Active
